Key:
CDV polymerase complex = CDV polymerase complex (Canine distemper virus, UniProt P24658); assay: minigenome luciferase replicon reporter assay, CDV; type: cell-based; settings: 10 µM highest
[1] = shelf-stability at ambient temperature; type: physicochemical
[2] = test system: established human and animal cell lines and primary human PBMCs; assay: CytoTox96 non-radioactive cytotoxicity assay; type: cell-based
Method in brief: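 CytoTox96 non-radioactive cytotoxicity assay; highest concentration tested 75 µM. Signal normalised to vehicle controls as %-toxicity = 100-((specific_490nm)/([…])*100). CC₅₀ derived from the mean of four replicates. Compound dissolved in DMSO. Cell lines kept at 37°C, 5% CO₂ in DMEM with 7.5% FBS.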

[3] = rat model; cited from earlier work
[4] = cited from earlier work
[5] = single-dose oral PK study in ferrets; type: in vivo; settings: ferret, single-dose p.o. 50 mg/kg
Method in brief: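 Ferrets given a single oral dose of 50 mg/kg in PEG-200/0.5% methylcellulose (10/90) at time zero, with blood sampled at set time points afterwards. Plasma prepared from heparinised blood. Drug quantified by internal-standard, reversed-phase isocratic HPLC with positive-ion electrospray LC/MS/MS. PK parameters estimated by modelling software.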

RSV polymerase complex = RSV polymerase complex (Human respiratory syncytial virus A, UniProt P28887); assay: minigenome luciferase replicon reporter assay, RSV; type: cell-based; settings: 10 µM highest
CDV-5804PeH = assay: oral efficacy in ferrets infected intranasally with lethal CDV-5804PeH; type: in vivo, ferret
Method in brief: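 Male and female adult European ferrets without CDV immunity, infected intranasally with 1×10⁵ TCID₅₀ CDV-5804PeH per animal (~10 LD₅₀). Dosing by gastric gavage at 50 mg/kg b.i.d. in PEG200/0.5% methylcellulose (10/90). Post-exposure arm starts 3 days post-infection and runs 14 days; controls receive vehicle. Daily clinical observation. Blood and weights taken days 0, 3, 7, 10, 14, then weekly. Survival analysed by log-rank (Mantel-Cox) test.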

MeV polymerase complex = MeV polymerase complex (Measles virus, UniProt P12576); assay: minigenome luciferase replicon reporter assay, MeV; type: cell-based; settings: 10 µM highest
serum protein binding = type: in vitro ADME
MeV isolates = assay: in vitro efficacy testing against a panel of MeV isolates; type: cell-based, measles virus
Method in brief: (§1)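 Virus yield reduction: cell-associated progeny titred by TCID₅₀. MeV is handled on Vero-hSLAM cells and CDV on Vero-cSLAM cells. Compound in DMSO. EC₅₀ from four-parameter variable-slope non-linear regression, with 95% asymmetric confidence intervals, from at least three independent experiments per virus. SI = CC₅₀/EC₅₀. MeV panel covers seven endemic genotypes; CDV strains are recombinant 5804PeH and Snyder Hill.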

[6] = test system: CDV-5804PeH recombinants harboring L resistance mutations; assay: dose-response inhibition of resistant CDV-5804PeH recombinants; type: cell-based, canine distemper virus
Method in brief: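 Candidate L resistance mutations introduced singly into the CDV-5804PeH background by site-directed mutagenesis. Recombinants recovered, and mutations confirmed by RT-PCR and cDNA sequencing. Dose-response inhibition measured as cell-associated viral titres (TCID₅₀ on Vero-cSLAM cells), as mean ± SD of at least three independent experiments. Four-parameter variable-slope regression.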

[7] = test system: CDV-5804PeH and Snyder Hill isolate; assay: in vitro efficacy testing against pathogenic CDV strains; type: cell-based, canine distemper virus; settings: recombinant CDV-5804PeH and neuroadapted Snyder Hill isolate
Method in brief: as §1

Sequence of MeV polymerase complex (P12576 whole entry): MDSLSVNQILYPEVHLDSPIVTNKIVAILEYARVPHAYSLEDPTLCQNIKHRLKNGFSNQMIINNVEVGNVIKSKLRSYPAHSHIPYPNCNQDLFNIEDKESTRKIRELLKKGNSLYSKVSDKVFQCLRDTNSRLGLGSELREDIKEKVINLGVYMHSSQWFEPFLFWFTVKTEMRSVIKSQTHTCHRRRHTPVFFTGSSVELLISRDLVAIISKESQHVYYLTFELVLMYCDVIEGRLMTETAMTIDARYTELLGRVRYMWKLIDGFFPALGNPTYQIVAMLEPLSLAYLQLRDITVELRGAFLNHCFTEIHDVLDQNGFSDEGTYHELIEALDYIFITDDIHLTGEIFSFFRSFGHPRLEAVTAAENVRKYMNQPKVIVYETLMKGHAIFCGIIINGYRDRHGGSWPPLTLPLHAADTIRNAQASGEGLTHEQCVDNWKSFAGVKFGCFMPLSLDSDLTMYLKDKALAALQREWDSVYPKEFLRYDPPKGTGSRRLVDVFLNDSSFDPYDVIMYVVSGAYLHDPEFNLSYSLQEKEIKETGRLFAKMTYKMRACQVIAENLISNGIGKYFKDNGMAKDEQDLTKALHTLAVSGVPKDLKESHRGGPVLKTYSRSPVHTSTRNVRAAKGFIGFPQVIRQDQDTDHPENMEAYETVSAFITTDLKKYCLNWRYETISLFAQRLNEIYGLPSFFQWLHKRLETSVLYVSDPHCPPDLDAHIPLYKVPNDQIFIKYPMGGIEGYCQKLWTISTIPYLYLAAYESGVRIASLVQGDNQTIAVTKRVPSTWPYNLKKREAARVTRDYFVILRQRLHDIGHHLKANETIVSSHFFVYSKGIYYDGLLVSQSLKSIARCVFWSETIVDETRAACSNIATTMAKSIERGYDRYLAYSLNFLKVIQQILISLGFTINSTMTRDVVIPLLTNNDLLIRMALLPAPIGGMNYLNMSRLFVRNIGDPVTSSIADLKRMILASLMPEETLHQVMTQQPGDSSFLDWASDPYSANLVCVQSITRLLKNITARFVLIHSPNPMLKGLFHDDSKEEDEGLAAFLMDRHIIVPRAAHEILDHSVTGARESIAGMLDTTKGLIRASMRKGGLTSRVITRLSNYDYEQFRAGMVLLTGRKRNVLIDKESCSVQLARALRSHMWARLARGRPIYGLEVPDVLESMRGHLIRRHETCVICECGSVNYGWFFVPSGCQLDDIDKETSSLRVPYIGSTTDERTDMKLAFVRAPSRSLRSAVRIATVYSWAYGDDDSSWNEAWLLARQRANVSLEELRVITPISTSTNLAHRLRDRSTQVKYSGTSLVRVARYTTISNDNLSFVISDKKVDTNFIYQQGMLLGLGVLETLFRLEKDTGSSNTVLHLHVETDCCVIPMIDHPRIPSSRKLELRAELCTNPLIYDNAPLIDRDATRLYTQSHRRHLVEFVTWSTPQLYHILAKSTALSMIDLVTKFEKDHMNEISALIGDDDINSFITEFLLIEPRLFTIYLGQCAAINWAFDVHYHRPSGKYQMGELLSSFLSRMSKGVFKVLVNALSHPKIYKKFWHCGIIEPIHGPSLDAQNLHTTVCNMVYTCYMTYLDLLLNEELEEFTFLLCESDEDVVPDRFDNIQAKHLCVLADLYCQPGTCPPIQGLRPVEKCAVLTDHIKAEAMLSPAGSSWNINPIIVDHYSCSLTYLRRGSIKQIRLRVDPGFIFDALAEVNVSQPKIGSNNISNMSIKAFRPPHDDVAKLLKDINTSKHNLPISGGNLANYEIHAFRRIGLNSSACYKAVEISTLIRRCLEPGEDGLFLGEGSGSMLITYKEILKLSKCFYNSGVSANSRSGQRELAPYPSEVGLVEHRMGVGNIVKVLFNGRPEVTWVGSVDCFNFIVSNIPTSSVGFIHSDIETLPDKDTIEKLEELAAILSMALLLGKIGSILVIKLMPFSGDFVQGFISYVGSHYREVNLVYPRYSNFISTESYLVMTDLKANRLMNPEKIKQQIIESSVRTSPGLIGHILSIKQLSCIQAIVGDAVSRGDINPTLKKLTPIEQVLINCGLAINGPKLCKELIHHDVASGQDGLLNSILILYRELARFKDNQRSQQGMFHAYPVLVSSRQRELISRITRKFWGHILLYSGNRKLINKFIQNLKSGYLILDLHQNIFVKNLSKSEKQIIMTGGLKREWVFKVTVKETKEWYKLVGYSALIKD
Sequence of MeV polymerase complex (P03422 whole entry, further chain): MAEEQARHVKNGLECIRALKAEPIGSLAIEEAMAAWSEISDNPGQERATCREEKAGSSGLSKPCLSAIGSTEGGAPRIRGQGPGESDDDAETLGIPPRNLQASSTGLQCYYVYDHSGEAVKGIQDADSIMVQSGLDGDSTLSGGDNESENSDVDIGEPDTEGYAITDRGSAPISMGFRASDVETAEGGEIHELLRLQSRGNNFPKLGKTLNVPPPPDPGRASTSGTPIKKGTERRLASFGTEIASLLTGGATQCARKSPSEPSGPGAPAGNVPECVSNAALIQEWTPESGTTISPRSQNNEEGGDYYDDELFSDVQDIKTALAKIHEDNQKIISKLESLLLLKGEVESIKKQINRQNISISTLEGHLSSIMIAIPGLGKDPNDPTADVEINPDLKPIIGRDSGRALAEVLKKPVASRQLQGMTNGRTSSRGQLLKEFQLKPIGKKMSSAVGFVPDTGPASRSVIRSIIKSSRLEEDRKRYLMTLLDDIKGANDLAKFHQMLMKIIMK
Sequence of RSV polymerase complex (P28887 whole entry, one chain of several): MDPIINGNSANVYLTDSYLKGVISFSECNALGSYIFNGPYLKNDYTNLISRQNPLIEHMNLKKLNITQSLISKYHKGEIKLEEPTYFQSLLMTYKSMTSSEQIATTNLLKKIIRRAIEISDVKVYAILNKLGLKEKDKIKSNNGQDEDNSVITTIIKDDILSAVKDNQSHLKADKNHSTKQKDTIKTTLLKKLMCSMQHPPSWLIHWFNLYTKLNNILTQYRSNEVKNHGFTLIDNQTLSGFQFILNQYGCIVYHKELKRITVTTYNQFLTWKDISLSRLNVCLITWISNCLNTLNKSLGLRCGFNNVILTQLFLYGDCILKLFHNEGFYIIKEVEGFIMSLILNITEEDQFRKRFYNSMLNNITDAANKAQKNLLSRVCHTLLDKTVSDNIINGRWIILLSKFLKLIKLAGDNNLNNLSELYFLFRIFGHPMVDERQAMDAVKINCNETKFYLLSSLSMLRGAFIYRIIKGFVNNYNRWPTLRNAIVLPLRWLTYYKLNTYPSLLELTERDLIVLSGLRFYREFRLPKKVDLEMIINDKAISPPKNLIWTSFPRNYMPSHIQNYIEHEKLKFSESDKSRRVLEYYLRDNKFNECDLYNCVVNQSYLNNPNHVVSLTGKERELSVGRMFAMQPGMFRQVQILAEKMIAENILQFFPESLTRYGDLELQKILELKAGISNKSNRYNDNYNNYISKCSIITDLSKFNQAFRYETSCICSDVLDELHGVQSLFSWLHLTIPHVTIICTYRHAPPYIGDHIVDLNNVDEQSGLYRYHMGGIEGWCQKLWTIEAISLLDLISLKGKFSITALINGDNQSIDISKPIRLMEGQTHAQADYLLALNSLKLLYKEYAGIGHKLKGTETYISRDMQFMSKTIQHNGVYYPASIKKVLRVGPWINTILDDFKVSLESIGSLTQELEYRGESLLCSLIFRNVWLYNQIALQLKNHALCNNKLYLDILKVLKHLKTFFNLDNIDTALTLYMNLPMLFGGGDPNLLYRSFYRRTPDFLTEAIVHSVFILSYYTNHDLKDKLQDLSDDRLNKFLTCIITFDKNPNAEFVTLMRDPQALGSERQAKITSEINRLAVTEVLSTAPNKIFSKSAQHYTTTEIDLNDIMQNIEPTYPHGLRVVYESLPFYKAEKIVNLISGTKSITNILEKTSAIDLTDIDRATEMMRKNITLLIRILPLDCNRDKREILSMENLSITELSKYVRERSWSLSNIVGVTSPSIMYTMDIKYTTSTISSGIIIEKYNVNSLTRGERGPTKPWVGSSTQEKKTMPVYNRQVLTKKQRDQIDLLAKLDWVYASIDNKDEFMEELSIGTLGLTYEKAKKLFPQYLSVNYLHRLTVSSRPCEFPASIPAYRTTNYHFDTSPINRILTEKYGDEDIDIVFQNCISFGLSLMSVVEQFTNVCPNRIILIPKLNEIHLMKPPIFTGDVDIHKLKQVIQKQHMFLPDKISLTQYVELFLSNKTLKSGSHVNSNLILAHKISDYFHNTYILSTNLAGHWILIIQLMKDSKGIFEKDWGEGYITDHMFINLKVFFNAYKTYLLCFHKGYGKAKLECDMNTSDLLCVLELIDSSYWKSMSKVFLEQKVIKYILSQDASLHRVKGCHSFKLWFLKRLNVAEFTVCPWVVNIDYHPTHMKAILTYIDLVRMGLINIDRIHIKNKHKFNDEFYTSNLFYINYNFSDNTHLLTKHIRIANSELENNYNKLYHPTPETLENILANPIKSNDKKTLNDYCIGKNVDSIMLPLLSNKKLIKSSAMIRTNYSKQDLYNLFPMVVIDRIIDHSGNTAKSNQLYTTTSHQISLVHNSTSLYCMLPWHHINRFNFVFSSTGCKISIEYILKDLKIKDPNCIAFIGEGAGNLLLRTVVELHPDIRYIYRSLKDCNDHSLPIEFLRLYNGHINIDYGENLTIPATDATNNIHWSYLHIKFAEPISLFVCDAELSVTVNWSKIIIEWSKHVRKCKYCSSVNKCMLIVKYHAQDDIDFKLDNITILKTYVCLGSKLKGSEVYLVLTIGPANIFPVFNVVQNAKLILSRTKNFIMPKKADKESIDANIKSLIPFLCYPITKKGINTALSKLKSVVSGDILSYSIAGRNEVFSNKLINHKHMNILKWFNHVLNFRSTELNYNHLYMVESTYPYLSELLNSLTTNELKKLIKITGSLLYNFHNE

Cn1nc(C(F)(F)F)cc1C(=O)Nc1ccc(S(=O)(=O)N2CCCC[C@H]2CCN2CCOCC2)cc1 [ERDRP-0519]
inhibition of RdRp (replicon reporter) activity (CDV polymerase complex): potently inhibited
shelf-stability [1]: exceeded one year without loss of activity
cytotoxicity [2]: low cytotoxicity
oral availability [3]: 39%
bidirectional membrane permeability [4]: high
peak plasma concentration ([5]; PEG-200/0.5% methylcellulose (10/90)): exceeded 1,500 ng/ml
peak plasma concentration ([5]; converted from ng/ml): approximately 3.5 µM
inhibition of RdRp (replicon reporter) activity (RSV polymerase complex): not blocked
PBMC responsiveness (PHA-stimulated proliferation) (CDV-5804PeH; PET group): only transiently impaired
clinical signs of disease (CDV-5804PeH; PET group): remained subclinical
humoral response (neutralizing antibodies) (CDV-5804PeH; PET group): strong humoral response
signs of compound-induced toxicity (CDV-5804PeH; PET group, 50 mg/kg p.o. b.i.d. for 14 days): not observed signs of compound-induced toxicity
prolongation of survival of treated ferrets (CDV-5804PeH; pre-exposure prophylaxis): up to 2 fold
animal survival (CDV-5804PeH; prophylactic dosing, 50 mg/kg p.o. b.i.d. from 24 hours pre-infection): significantly prolonged animal survival
interferon induction levels in PBMCs (CDV-5804PeH; prophylactically treated animals): low interferon induction levels
clearance of infection (CDV-5804PeH; therapeutically dosed animals, by day 28 pI): completely cleared the infection
inhibition of RdRp (replicon reporter) activity (MeV polymerase complex): potently inhibited
serum protein binding (serum protein binding): < 95%
selectivity indices (SI), CC50/EC50 (MeV isolates; against all MeV targets analyzed): > 200
antiviral potency (MeV isolates; panel of MeV isolates representing clades currently endemic worldwide): nanomolar
increase in EC90 concentration versus standard CDV-5804PeH ([6]; CDV-5804PeH-LG835R): approximately 8 fold
increase in EC90 concentration versus standard CDV-5804PeH ([6]; CDV-5804PeH-LH589Y): approximately 8 fold
increase in EC90 concentration versus standard CDV-5804PeH ([6]; CDV-5804PeH-LH816L): approximately 8 fold
increase in EC90 concentration versus standard CDV-5804PeH ([6]; CDV-5804PeH-LN398D): approximately 2 fold
increase in EC90 concentration versus standard CDV-5804PeH ([6]; CDV-5804PeH-LT751I): > 20 fold
increase in EC90 concentration versus standard CDV-5804PeH ([6]; CDV-5804PeH-LT776A): > 20 fold
potency reduction against CDV strains relative to MeV [7]: approximately 2 fold

Source: publication PMC4080709 (Science translational medicine, 2014)
